Key:
[1] = molecular target: Acetylcholinesterase (Homo sapiens, UniProt P22303); test: Inhibition of human whole RBC AChE pretreated for 30 mins by Ellman technique
[2] = molecular target: Cholinesterase (Homo sapiens, UniProt P06276); test: Inhibition of human plasma BChE pretreated for 30 mins by Ellman technique; format: cell-free
[3] = system: Rattus norvegicus; test: Toxicity in Fischer-344 rat assessed as tremor at 10 mg/kg, ip; format: organism-based; design: dose 10 mg/kg, route intraperitoneal; settings: in vivo
[4] = system: Rattus norvegicus; test: Ex vivo inhibition of cholinesterase in Fischer-344 rat plasma at 10 mg/kg, ip after 24 hrs by spectrophotometric analysis; format: functional; settings: Fischer-344, Plasma, route intraperitoneal
Outline: (§1)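 Anesthetized rats given 10 mg/kg i.p.; predrug blood for resting activity, then samples 5 min to 24 hr, centrifuged, plasma frozen at −80° C. Thawed plasma (10 ul) in 0.1 M sodium phosphate pH 7.4 ± iso-OMPA, then DTNB plus S-butyrylthiocholine; 412 nm read 20 min later, r.t., duplicates. Iso-OMPA-sensitive difference expressed as percent of predrug level.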

[5] = system: Rattus norvegicus; test: Ex vivo inhibition of cholinesterase in Fischer-344 rat plasma at 10 mg/kg, ip after 60 mins by spectrophotometric analysis; format: functional; settings: Fischer-344, Plasma, 1 h, route intraperitoneal; outline: as §1
[6] = system: Rattus norvegicus; test: Toxicity in Fischer-344 rat assessed as lacrimation and salivation at 10 mg/kg, ip; format: organism-based; design: dose 10 mg/kg, route intraperitoneal; settings: in vivo

Sequence of Cholinesterase (P06276 whole entry): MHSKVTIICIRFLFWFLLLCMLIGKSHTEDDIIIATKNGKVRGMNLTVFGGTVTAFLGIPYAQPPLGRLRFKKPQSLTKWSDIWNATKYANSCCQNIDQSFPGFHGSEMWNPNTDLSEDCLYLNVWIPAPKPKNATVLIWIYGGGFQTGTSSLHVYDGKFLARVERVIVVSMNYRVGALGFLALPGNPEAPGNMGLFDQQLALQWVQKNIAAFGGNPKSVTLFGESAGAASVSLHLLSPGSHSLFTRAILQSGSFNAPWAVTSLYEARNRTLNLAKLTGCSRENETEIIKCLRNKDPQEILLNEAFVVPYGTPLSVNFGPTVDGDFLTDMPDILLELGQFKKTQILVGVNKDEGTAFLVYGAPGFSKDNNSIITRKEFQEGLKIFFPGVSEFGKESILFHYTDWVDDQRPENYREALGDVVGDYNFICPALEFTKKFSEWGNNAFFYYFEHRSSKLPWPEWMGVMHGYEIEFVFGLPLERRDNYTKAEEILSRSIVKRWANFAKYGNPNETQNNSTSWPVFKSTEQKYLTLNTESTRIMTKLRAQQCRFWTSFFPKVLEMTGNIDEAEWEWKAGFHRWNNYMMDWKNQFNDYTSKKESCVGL
Sequence of Acetylcholinesterase (P22303 whole entry): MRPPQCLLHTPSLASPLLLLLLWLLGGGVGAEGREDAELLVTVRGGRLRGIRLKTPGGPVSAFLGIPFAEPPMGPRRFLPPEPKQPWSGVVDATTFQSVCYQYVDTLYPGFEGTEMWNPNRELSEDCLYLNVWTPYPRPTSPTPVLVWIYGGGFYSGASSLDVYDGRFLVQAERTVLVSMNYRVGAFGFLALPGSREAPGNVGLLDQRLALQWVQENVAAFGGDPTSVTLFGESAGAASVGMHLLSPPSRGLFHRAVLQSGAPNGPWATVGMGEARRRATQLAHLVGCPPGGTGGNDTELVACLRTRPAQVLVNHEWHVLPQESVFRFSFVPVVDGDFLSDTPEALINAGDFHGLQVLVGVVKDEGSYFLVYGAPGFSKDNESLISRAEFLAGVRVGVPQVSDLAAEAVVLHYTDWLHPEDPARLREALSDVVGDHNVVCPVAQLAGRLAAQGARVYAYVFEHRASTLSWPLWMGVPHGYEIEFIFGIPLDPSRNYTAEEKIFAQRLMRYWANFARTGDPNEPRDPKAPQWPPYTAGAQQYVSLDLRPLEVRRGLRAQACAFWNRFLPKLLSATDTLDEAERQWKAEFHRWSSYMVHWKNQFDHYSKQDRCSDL

| SMILES | IC50 [1] | IC50 [2] | also measured |
| --- | --- | --- | --- |
| CNC(=O)Oc1ccc2c(c1)[C@]1(C)CC[N+](C)(C)C1N2C (some centres not stated) | 26.1 nM | – | – |
| CN(C)c1cccc(OC(=O)Nc2ccccc2)c1 | 2500 nM | 18000 nM | – |
| CC(C)c1ccc(NC(=O)Oc2ccc3c(c2)[C@]2(C)CC[N+](C)(CCc4ccccc4)C2N3C)cc1 (some centres not stated) | 300 nM | – | – |
| CN(C)C(=O)Oc1cccc([N+](C)(C)C)c1 [NEOSTIGMINE METHYLSULFATE] | – | 60 nM | – |
| CC(C)c1ccc(NC(=O)Oc2ccc3c(c2)[C@]2(C)CC[N+](C)(C)C2N3C)cc1.[Br-] (some centres not stated) | 145 nM | – | Activity [3]: Non-toxic; inhibition in vivo at 10 mg/kg [4]: 33%; inhibition in vivo at 10 mg/kg [5]: 66%; Activity [6]: Non-toxic |
| C[n+]1cccc(OC(=O)Nc2ccccc2)c1 | > 30000 nM | – | – |
| C[N+](C)(C)c1cccc(OC(=O)Nc2ccccc2)c1 | 1870 nM | 18000 nM | – |
| O=C(Nc1ccccc1)Oc1cccnc1 | > 30000 nM | > 30000 nM | – |
| CN1c2ccc(OC(=O)Nc3ccccc3)cc2[C@]2(C)CC[N+](C)(C)C12 (some centres not stated) | 25.4 nM | – | – |
| Cc1ccccc1NC(=O)Oc1ccc2c(c1)[C@]1(C)CC[N+](C)(C)C1N2C (some centres not stated) | 14.6 nM | – | – |

From ChEMBL document CHEMBL1177652 (Bioorg Med Chem, 2010)
